Reference: PMC7429283 (ACS combinatorial science, 2020)

What was measured:
dopamine receptors = conditions: cited from earlier work
NTMT1 [1] = target: T1, NTMT1 (Homo sapiens, UniProt Q9BV86); test: MALDI-MS methylation inhibition assay; assay type: biochemical; conditions: data not shown
T1 sequence (Q9BV86 1-222): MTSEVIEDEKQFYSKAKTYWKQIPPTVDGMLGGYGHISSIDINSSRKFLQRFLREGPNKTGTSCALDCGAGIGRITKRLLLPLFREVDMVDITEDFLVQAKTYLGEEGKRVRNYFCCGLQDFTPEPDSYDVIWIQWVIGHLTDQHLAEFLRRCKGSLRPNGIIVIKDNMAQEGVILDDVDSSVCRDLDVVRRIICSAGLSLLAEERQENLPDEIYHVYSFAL

NTMT1 [2] = target: T1, NTMT1; test: SAHH-coupled ThioGlo3 fluorescence assay, 1536-well; assay type: biochemical; conditions: IC50, Epigenetic Library qHTS, 1 nM to 57 μM
Outline: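 Final mix of His-NTMT1 125 nM, SAHH 10 μM, SAM 100 μM and ThioGlo3 15 μM in 25 mM Tris pH 7.5, 10 mM KCl, 0.01% Triton X-100. Test compounds were pin-transferred in qHTS dilution series, then SPKRIA peptide was added to 1 μM final (4 μL). Incubation was 30 min, read at Ex 340/Em 450. Fluorescence change from the initial read was normalized plate-wise to DMSO and Ac-RCC1-10 controls.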

NTMT1 [3] = target: T1, NTMT1; test: MTase-Glo luminescence assay, 1536-well; assay type: biochemical; conditions: IC50, Epigenetic Library qHTS, 1 nM to 57 μM
Outline: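 His-tagged NTMT1 was expressed with IPTG induction at 15 °C overnight and purified on Ni-NTA. It was used at 125 nM final with 100 μM SAM in 4 μL wells. Optimized SAHH-ThioGlo3 conditions served as the starting point, with kit reagents at recommended concentrations. SAH was converted to ADP and read by luminescence. Data were normalized plate-wise to DMSO and Ac-RCC1-10 controls, then fitted to concentration-response curves.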

[4] = target: cyclin-dependent kinase 1 (CDK1)/cyclin B; conditions: cited from earlier work
NTMT1 [5] = conditions: cited from earlier work

inhibition in MS testing (NTMT1 [1]) | Compound | Km (NTMT1 [5]) [µM] | other results
– | N[C@@H]1CCc2cc(O)c(O)cc2C1 [6,7-ADTN] | – | IC50 (dopamine receptors): 0.0017 µM
no inhibition | [N-]=[N+]=Nc1nc2c(N)ncnc2n1[C@@H]1O[C@H](CO)[C@@H](O)[C@H]1O [8-Azidoadenosine] | – | IC50 (NTMT1 [2]): 17.1 to 24.3 µM; IC50 (NTMT1 [3]): 17.1 to 24.3 µM
– | CCn1cnc2c(Nc3cccc(Cl)c3)nc(N[C@@H]3CCCC[C@@H]3N)nc21 [CGP 74514A] | – | IC50 [4]: 0.031 µM
no inhibition | COc1cc2nc(N3CCCC3)nc(NC3CC3)c2cc1OC [NCGC00249822] | – | –
– | APKRQSPLPP | 2 | –
– | GPKRIA | 0.5 | –
